In ChEMBL document CHEMBL2396525, “Synthesis and anti-HCMV activity of 1-[ω-(phenoxy)alkyl]uracil derivatives and analogues thereof” (Bioorg Med Chem, 2013):
The source made the active and inactive calls.

Legend:
Influenza A virus [1] = assay: Antiviral activity against Influenza virus A virus H1N1; type: functional, organism-based
How it was run: (§1)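 The assay was a cell-based cytopathicity inhibition test on confluent monolayers with serial compound dilutions. EC50 was the concentration that reduced virus-induced cytopathicity by 50%.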

[2] = test system: Human immunodeficiency virus 1; assay: Antiviral activity against HIV1 3B infected in human CEM cells assessed as inhibition of virus-induced giant cell formation after 4 to 5 days; type: functional, organism-based; details: CCRF-CEM
How it was run: (§2)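 CEM cells at about 3 × 10^5 cells/mL were infected with 100 CCID50 of HIV per mL, with compound dilutions present. They were incubated 4–5 days at 37 °C in humidified CO2, and syncytia were scored microscopically. EC50 is the concentration that inhibits giant cell formation by 50%.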

[3] = Cytotoxicity against human CEM cells; type: cell-based; details: CCRF-CEM (CEM) cells
Human alphaherpesvirus 2 [4] = assay: Antiviral activity against Herpes simplex virus type 2 Lyons; type: functional, organism-based
How it was run: (§3)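 Confluent HEL, Vero, HeLa or MDCK cell cultures were inoculated with 100 CCID50 of virus alongside varying compound concentrations. Cytopathicity was scored when it reached completion in untreated virus controls. EC50 is the concentration that reduces virus-induced cytopathogenicity by 50%.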

[5] = test system: Vesicular stomatitis virus; assay: Antiviral activity against Vesicular stomatitis virus; type: functional, organism-based
[6] = test system: Respiratory syncytial virus; assay: Antiviral activity against Respiratory syncytial virus Long; type: functional, organism-based; how it was run: as §3
Influenza B virus = assay: Antiviral activity against Influenza B virus; type: functional, organism-based; how it was run: as §1
Coxsackievirus B4 = assay: Antiviral activity against Coxsackie B4 virus; type: functional, organism-based; how it was run: as §3
Sindbis virus = assay: Antiviral activity against Sindbis virus; type: functional, organism-based; how it was run: as §3
Human betaherpesvirus 5 [7] = assay: Antiviral actiivty against Human herpesvirus 5 AD169 infected in HEL assessed as reduction of virus-induced plaque formation; type: functional, organism-based; details: Human betaherpesvirus 5, AD169
How it was run: (§4)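 HCMV strains AD-169 and Davis were tested on confluent human embryonic lung fibroblast monolayers infected with 100 PFU in the presence of serial compound concentrations. Plaques were counted once formation was complete in untreated infected controls. EC50 is the concentration that cuts plaque formation by 50%.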

Human alphaherpesvirus 3 [8] = assay: Antiviral activity against Varicella-zoster virus OKA; type: functional; details: strain Oka vaccine
How it was run: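 Confluent cell monolayers were infected with 10 or 100 PFU of VZV in the presence of serial compound dilutions. Plaque formation was recorded once untreated infected controls reached completion. EC50 was the concentration that reduced plaque formation by 50%.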

[9] = Cytotoxicity against HEL assessed as minimum cytotoxic concentration required to cause microscopically detectable alteration in cell morphology; type: cell-based; details: human, HEL cells
Human alphaherpesvirus 3 [10] = assay: Antiviral activity against Varicella-zoster virus YS; type: functional, organism-based
How it was run: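 VZV was assayed by plaque formation. Confluent cell cultures received 10 or 100 PFU with varying compound concentrations, and plaques were recorded once complete in untreated infected controls. EC50 is the concentration that reduces plaque formation by 50%.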

Influenza A virus [11] = assay: Antiviral activity against Influenza virus A virus H3N2; type: functional, organism-based; how it was run: as §1
[12] = test system: Mammalian orthoreovirus 1; assay: Antiviral activity against Reovirus-1; type: functional, organism-based; how it was run: as §3
Human alphaherpesvirus 1 [13] = assay: Antiviral activity against thymidine kinase deficient acyclovir-resistant Herpes simplex virus type 1 KOS; type: functional, organism-based
Human betaherpesvirus 5 [14] = assay: Antiviral actiivty against Human herpesvirus 5 Davis infected in HEL assessed as reduction of virus-induced plaque formation; type: functional, organism-based; details: Human betaherpesvirus 5, Davis; how it was run: as §4
Vaccinia virus = assay: Antiviral activity against Vaccinia virus Lederle; type: functional, organism-based; details: Orthopoxvirus vaccinia
Human alphaherpesvirus 1 [15] = assay: Antiviral activity against Herpes simplex virus type 1 KOS; type: functional, organism-based; how it was run: as §3
[16] = test system: Human immunodeficiency virus 2; assay: Antiviral activity against HIV2 ROD infected in human CEM cells assessed as inhibition of virus-induced giant cell formation after 4 to 5 days; type: functional, organism-based; details: ISOLATE ROD, CCRF-CEM; how it was run: as §2
Punta Toro virus = assay: Antiviral activity against Punta Toro virus; type: functional, organism-based; how it was run: as §3
Human respirovirus 3 = assay: Antiviral activity against Parainfluenza virus 3; type: functional, organism-based; how it was run: as §3
Feline coronavirus = assay: Antiviral activity against Feline coronavirus; type: functional, organism-based
HEL = assay: Cytotoxicity against HEL; type: cell-based; details: human
Human alphaherpesvirus 2 [17] = assay: Antiviral activity against Herpes simplex virus type 2 G; type: functional, organism-based; details: strain G; how it was run: as §3

Cc1cc(C)cc(OCCCCCn2ccc(=O)[nH]c2=O)c1
inactive: Activity (Influenza A virus [1]) | Activity (Human alphaherpesvirus 2 [4]) | Activity [5] | Activity [6] | Activity (Influenza B virus) | Activity (Coxsackievirus B4) | Activity (Sindbis virus) | Activity (Human alphaherpesvirus 3 [8]) | Activity (Human alphaherpesvirus 3 [10]) | Activity (Influenza A virus [11]) | Activity [12] | Activity (Human alphaherpesvirus 1 [13]) | Activity (Vaccinia virus) | Activity (Human alphaherpesvirus 1 [15]) | Activity [16] | Activity (Punta Toro virus) | Activity (Human respirovirus 3) | Activity (Feline coronavirus) | Activity (Human alphaherpesvirus 2 [17])
> 100 µM: EC50 (Human betaherpesvirus 5 [7]) | MCC [9] | EC50 (Human betaherpesvirus 5 [14]) | CC50 (HEL)
24 µM: EC50 ([2]; Human immunodeficiency virus 1, 3B)
154 µM: CC50 [3]

N#Cc1ccc(OCCCCCn2ccc(=O)[nH]c2=O)cc1
8.9 µM: EC50 (Human betaherpesvirus 5 [7])
inactive: Activity (Influenza A virus [1]) | Activity [2] | Activity (Human alphaherpesvirus 2 [4]) | Activity [5] | Activity [6] | Activity (Influenza B virus) | Activity (Coxsackievirus B4) | Activity (Sindbis virus) | Activity (Human alphaherpesvirus 3 [8]) | Activity (Human alphaherpesvirus 3 [10]) | Activity (Influenza A virus [11]) | Activity [12] | Activity (Human alphaherpesvirus 1 [13]) | Activity (Vaccinia virus) | Activity (Human alphaherpesvirus 1 [15]) | Activity [16] | Activity (Punta Toro virus) | Activity (Human respirovirus 3) | Activity (Feline coronavirus) | Activity (Human alphaherpesvirus 2 [17])
100 µM: MCC [9] | CC50 (HEL)
5.5 µM: EC50 (Human betaherpesvirus 5 [14])
